The subject of one data set is KB. In words: Cytotoxicity against human KB cells. Type of data set: functional. As to conditions: read-out: ED50 (the source's name).
The next data set has as its system COLO 205. In words: Cytotoxicity against human COLO205 cells. Type of data set: functional. As to conditions: read-out: ED50 (the source's name).
A short description of data set [1]: Cytotoxicity against mouse RAW264.7 cells assessed as cell viability by MTT reduction assay. It counts as cell-based. As to conditions: read-out: Activity. Put shortly:
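Viability was read by MTT reduction in RAW 264.7 macrophages exposed for 24 h at 37 °C to LPS (1 µg/mL) plus IFN-γ (50 U/mL) with the compound. Results are expressed relative to unstimulated basal control cells. Data are mean ± SEM of six experiments, each in triplicate.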

Data set [2] has as its system RAW264.7. In words: Inhibition of LPS/IFN-gamma-induced nitrite accumulation in mouse RAW264.7 cells at 0.2 mg/ml by Griess reagent assay. It counts as functional. Put shortly: (§1)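 RAW 264.7 cells were grown in DMEM with 10% heat-inactivated FCS at 37 °C under 5% CO2. Compound (DMSO vehicle, 0.02–0.5%) was added together with LPS (1 µg/mL) plus IFN-γ (50 U/mL) for 24 h. Medium nitrite was measured with Griess reagent (1% sulfanilamide, 0.1% naphthylenediamine, 5% phosphoric acid) at OD550 against sodium nitrite standards. Data are mean ± SEM of six experiments, each in triplicate.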

The subject of data set [3] is RAW264.7. In words: Inhibition of LPS/IFN-gamma-induced nitrite accumulation in mouse RAW264.7 cells by Griess reagent assay. Type of data set: functional, cell-based. Put shortly: as §1

≈ marks a conversion by molar mass, not a printed value.

The inhibition is the share of the control response that was lost under treatment. A high value points to strong suppression. By IC50 is commonly meant the midpoint of a concentration-inhibition curve. Lower therefore signals greater potency in that assay.

In the case of `CC1(C)C(O)CC[C@]2(C)[C@H]3CC=C4[C@@H]5C[C@@]6(C)CC(OC6=O)[C@]5(C)CC[C@@]4(C)[C@]3(C)CC[C@@H]12` (some centres undefined), the EC50 in the data set with KB and in the data set on COLO 205 was > 20 µg/mL throughout.
For the compound `CC1(C)CC[C@]2(C)CC[C@]3(C)C(=CC(=O)[C@@H]4[C@@]5(C)CCC(=O)C(C)(C)[C@@H]5CC[C@]43C)[C@@H]2C1`, the EC50 with KB and with COLO 205 was > 20 µg/mL in each case.
`CC(=O)OC[C@]12[C@H](OC(C)=O)[C@H](OC(C)=O)[C@@H]3[C@@H](OC(=O)c4ccccc4)[C@@]14O[C@@]3(C)COC(=O)c1cccnc1C(C)C(C)C(=O)O[C@@H]([C@H](OC(C)=O)[C@@H]2OC(=O)c1ccccc1)[C@]4(C)O` (some centres undefined): the EC50 with KB and in the data set with COLO 205 was > 20 µg/mL each time.
On to `CC(=O)OC[C@]12[C@H](O)[C@@H](OC(C)=O)[C@@H]3[C@@H](OC(C)=O)[C@@]14O[C@@]3(C)COC(=O)c1cccnc1[C@@H](C)[C@H](C)C(=O)O[C@@H]([C@H](OC(=O)c1ccc(=O)n(C)c1)[C@@H]2O)[C@]4(C)O` [EMARGINATINE E], for which the EC50 in the data set with KB turned out to be 1.7 µg/mL (≈ 2.09 µM); in the data set with COLO 205 it was 4.1 µg/mL (≈ 5.03 µM).
On to `CC(=O)OC[C@]12[C@H](OC(C)=O)[C@H](OC(C)=O)[C@@H]3[C@@H](OC(=O)c4ccccc4)[C@@]14O[C@@]3(C)COC(=O)c1cccnc1[C@@H](C)[C@H](C)C(=O)O[C@@H]([C@H](O)[C@@H]2OC(=O)c1ccccc1)[C@]4(C)O` [EUOJAPONINE C], for which the EC50 in the data set on KB and in the data set on COLO 205 was > 20 µg/mL in each case.
Take `CO[C@H]1CC[C@]2(C)[C@H]3C(=O)C[C@@H]4C5=CC(C)(C)CC[C@]5(C)CC[C@@]4(C)[C@]3(C)CC[C@H]2C1(C)C` [LAXIFOLONE A]: the viability in data set [1] was > 95%. In addition, the inhibition at 200 µg/mL with RAW264.7 [2] was > 80%. Also, the IC50 in the data set on RAW264.7 [3] is 120 µg/mL (≈ 264 µM).
For the compound `CC(=O)OC[C@]12[C@H](OC(C)=O)[C@H](OC(C)=O)[C@@H]3[C@@H](OC(C)=O)[C@@]14O[C@@]3(C)COC(=O)c1cccnc1C(C)C(C)C(=O)O[C@@H]([C@H](OC(C)=O)[C@@H]2OC(=O)c1ccccc1)[C@]4(C)O` (some centres undefined) [MAYTEINE], the EC50 with KB and in the data set with COLO 205 was > 20 µg/mL in each case.
Turning to `CC1(C)[C@@H](O)CC[C@]2(C)[C@H]3CC=C4[C@@H]5C[C@](C)(C(=O)O)C[C@H](O)[C@]5(C)CC[C@@]4(C)[C@]3(C)CC[C@@H]12` [MAYTENFOLIC ACID], the EC50 in the data set with KB and in the data set on COLO 205 was > 20 µg/mL each time.
For the compound `C[C@H]1C(=O)CC[C@@H]2[C@]1(C)CC(=O)[C@H]1[C@@]2(C)CC[C@@]2(C)[C@@H]3CC(C)(C)CC[C@]3(C)CC[C@]12C` [PUTRANJIVADIONE], the EC50 in the data set on KB and in the data set on COLO 205 was > 20 µg/mL throughout.

The values are drawn from ChEMBL document CHEMBL1159370, “A novel NO-production-inhibiting triterpene and cytotoxicity of known alkaloids from Euonymus laxiflorus” (J Nat Prod, 2003).
